# Laboratory results taken from article PMC12750372 (Acta Pharmaceutica Sinica. B, 2025).
# pIC50: −log10 of the molar value.
# How the values were obtained:
# [1] = tested on: CREB-mediated transcription; details: read-out: IC50 in CREB Renilla luciferase reporter assay; cited from earlier work
# KIX/KID interaction = details: up to 50 μmol/L; cited from earlier work
# [2] = tested on: CREB-mediated gene transcription; experiment: CREB Renilla luciferase; assay type: cell-based; details: read-out: CREB inhibition IC50; inhibition of CREB-mediated gene transcription in HEK 293T cells, CRE-RLuc, 30 min peptide then Fsk 10 μmol/L for 5 h
# How it was run: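 HEK 293T cells were transfected for 3 h with 2 μg pCRE-RLuc (Renilla luciferase driven by three CRE copies) by lipofection, then replated overnight. Peptides at graded concentrations were added for 30 min before forskolin (10 μmol/L), then incubated 5 h at 37 °C. Lysate Renilla luciferase was normalized to well protein (RLU/μg) and expressed as % CREB activity. IC50 came from nonlinear regression.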
# HEK 293T cells [3] = experiment: Cell uptake by confocal microscopy of FITC-labeled peptides; assay type: cell-based; details: FITC-labeled peptides at 10 μmol/L, 4 h
# How it was run: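 HEK 293T cells attached overnight, then received FITC-labeled peptides in DMEM (0.1% DMSO) at final 1, 10 and 20 μmol/L for 4 h at 37 °C, 5% CO2. After three PBS washes, cells were DAPI-stained (10 μg/mL, 10 min), washed, methanol-fixed 5 min and imaged by multiphoton laser scanning microscopy. The αB helix of KID served as control peptide.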
# HEK 293T cells [4] = experiment: Cell uptake by flow cytometry of FITC-labeled peptides; assay type: cell-based
# How it was run: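 Suspended HEK 293T cells (3 × 10^5, DMEM with 10% FBS) were mixed with FITC-labeled peptides in DMEM (0.1% DMSO) at final 1, 10 and 20 μmol/L for 30 min at room temperature in the dark. They were spun at 500×g, washed in staining buffer, resuspended and run on a flow cytometer. Mean fluorescence from two independent experiments was normalized to a reference stapled peptide at 20 μmol/L.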
pIC50 [2],Cell uptake by confocal imaging (HEK 293T cells [3]),Fold increase of cell uptake compared to linear L3 and stapled S1 (HEK 293T cells [4]),Compound,pIC50 [1],Inhibition of the KIX/KID interaction (in words) (KIX/KID interaction)
–,–,–,O=C(Nc1ccc(Cl)cc1)c1cc2ccccc2cc1OP(=O)(O)O [KG-501],5.27,no significant inhibition
4.18,significant cell uptake,~4 fold,CC(=O)N[C@@H](Cc1ccc(O)cc1)CN(CC(=O)N[C@@H](CCCCN)CN(CC(=O)N[C@@H](Cc1ccccc1)CN(CC(=O)N[C@H]1CCCCNc2c(F)c(F)c(c(F)c2F)Sc2c(F)c(F)c(c(F)c2F)Sc2c(F)c(F)c(c(F)c2F)NCCCC[C@@H](CN(CC(=O)N[C@@H](C)CN(CC(N)=O)S(C)(=O)=O)S(C)(=O)=O)NC(=O)CN(S(=O)(=O)CC(C)C)C[C@H](CC(C)C)NC(=O)CN(S(=O)(=O)CCN)C1)S(=O)(=O)CC(C)C)S(=O)(=O)CCN)S(C)(=O)=O [Compound S3],–,–
